Consider 21 compounds from ChEMBL document CHEMBL1157799, “Creating an antibacterial with in vivo efficacy: synthesis and characterization of potent inhibitors of the bacterial cell division protein FtsZ with improved pharmaceutical properties” (J Med Chem, 2010).

Data set [1] deals with Staphylococcus aureus. Briefly: Antibacterial activity against Staphylococcus aureus ATCC 29213 by broth microdilution assay. It is filed as functional. The essentials:
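Broth microdilution MIC per CLSI recommendations; reproducibility within one 2-fold dilution of the end point.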
In general terms: In broth dilution the organism is exposed to a series of concentrations in liquid medium.

For data set [2], the target named is T1, Cell division protein FtsZ (Staphylococcus aureus) (UniProt P0A031).
T1 sequence (whole entry): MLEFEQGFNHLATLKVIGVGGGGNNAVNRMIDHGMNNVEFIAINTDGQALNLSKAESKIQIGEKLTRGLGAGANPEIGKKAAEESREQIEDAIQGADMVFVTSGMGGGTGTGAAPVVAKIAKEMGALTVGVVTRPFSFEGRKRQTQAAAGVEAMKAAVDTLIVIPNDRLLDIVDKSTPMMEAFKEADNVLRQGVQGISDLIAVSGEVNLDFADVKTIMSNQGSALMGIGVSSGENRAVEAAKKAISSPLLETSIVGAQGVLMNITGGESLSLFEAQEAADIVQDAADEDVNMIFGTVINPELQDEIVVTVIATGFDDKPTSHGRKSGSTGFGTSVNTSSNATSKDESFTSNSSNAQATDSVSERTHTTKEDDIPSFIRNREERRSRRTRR
Briefly: Inhibition of Staphylococcus aureus ATCC 29213 FtsZ assessed as lowest drug level required for ballooning of cells by light microscopy. The procedure, abridged:
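Cocci examined by light microscopy for morphology. Value is the lowest concentration at which ballooning appears; WT is recorded when morphology is unchanged.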

In data set [3] the test system is Staphylococcus aureus. Description: Antibacterial activity against Staphylococcus aureus ATCC 29213 by broth microdilution assay in presence of 2% bovine serum albumin. Format: functional. The procedure, abridged:
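Broth microdilution MIC per CLSI recommendations, with 2% w/v bovine serum albumin added to the assay medium to track the effect of protein on antibacterial activity.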

The test system of data set [4] is Plasma. Briefly: Plasma protein binding in mouse at 10 uM by equilibrium dialysis. It is filed as ADME, cell-free. The procedure, abridged: (§1)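 Binding to plasma measured by equilibrium dialysis of a 10 µM compound solution. Reported as fraction unbound or percent bound.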
Data set [5] addresses Cytochrome P450 2D6 (Homo sapiens, UniProt P10635). Description: Inhibition of human recombinant CYP2D6 by fluorescence assay. It is filed as ADME. The procedure, abridged: (§2)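 Human recombinant CYP isozymes tested by metabolism of fluorogenic substrates, read by fluorescence. IC50 in µg/mL.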
In data set [6] the test system is Staphylococcus aureus. Description: Antimicrobial activity against Staphylococcus aureus Smith infected in sc dosed mouse administered as single dose 1 hr after bacterial inoculation. Format: functional. The procedure, abridged: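 Mice inoculated IP with an LD90-100 of S. aureus Smith (5×10^5 CFU/mouse) in 0.5 mL brain heart infusion broth with 5% mucin. Single SC dose of test substance or vehicle 1 h after inoculation, at 3, 10 or 30 mg/kg. Mortality monitored for 7 days. ED50 by nonlinear regression.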

Data set [7] concerns the target Cytochrome P450 2C19 (Homo sapiens, UniProt P33261). Description: Inhibition of human recombinant CYP2C19 by fluorescence assay. It is filed as ADME. The procedure, abridged: as §2
Data set [8] addresses T2, Cytochrome P450 1A2 (Homo sapiens, UniProt P05177).
T2 sequence (P05177 whole entry): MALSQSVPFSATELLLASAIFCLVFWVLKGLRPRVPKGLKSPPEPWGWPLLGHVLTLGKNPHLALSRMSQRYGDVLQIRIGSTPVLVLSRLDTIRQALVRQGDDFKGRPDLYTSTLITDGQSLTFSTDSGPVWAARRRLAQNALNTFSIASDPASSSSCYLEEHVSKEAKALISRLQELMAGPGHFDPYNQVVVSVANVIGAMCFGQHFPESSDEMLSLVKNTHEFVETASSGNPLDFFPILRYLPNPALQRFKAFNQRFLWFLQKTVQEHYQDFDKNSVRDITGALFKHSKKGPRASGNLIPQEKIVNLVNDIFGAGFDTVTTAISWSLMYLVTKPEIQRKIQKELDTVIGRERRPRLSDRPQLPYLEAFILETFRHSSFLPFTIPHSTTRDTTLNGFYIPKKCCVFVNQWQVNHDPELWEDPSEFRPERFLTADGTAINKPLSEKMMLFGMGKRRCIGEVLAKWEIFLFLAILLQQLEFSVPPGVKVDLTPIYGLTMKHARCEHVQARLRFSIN
Briefly: Inhibition of human recombinant CYP1A2 by fluorescence assay. Format: ADME. The procedure, abridged:
as §2

Data set [9] can be described thus: Clearance in mouse microsome at 10 uM by LC/MS/MS analysis. Format: ADME, Liver. The note with it: microsomes. The essentials: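 Microsomal stability: compound at 10 µM incubated with microsomes. Parent remaining followed over a time course by LC/MS to give clearance per mg protein.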
Data set [10] can be described thus: Chemical stability in phosphate buffered saline assessed as compound remaining at 10 uM after 24 hrs by LC/MS/MS analysis. The note with it: buffer. Format: physicochemical. The essentials: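 10 µM solution in phosphate buffered saline held 24 h at 37 °C. Parent remaining quantified by LC/MS.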
Data set [11] concerns the target Cytochrome P450 3A4 (Homo sapiens, UniProt P08684). Briefly: Inhibition of human recombinant CYP3A4 by fluorescence assay. Format: ADME. The essentials: as §2
Data set [12] deals with Staphylococcus aureus. Briefly: Antimicrobial activity against Staphylococcus aureus Smith infected in mouse assessed as suppression of bacteria-induced mortality at 3 to 30 mg/kg, sc administered as single dose 1 hr after bacterial inoculation measured on day 2. Format: functional, organism-based. The essentials: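 Mice inoculated IP with an LD90-100 of S. aureus Smith in 0.5 mL brain heart infusion broth with 5% mucin (4×10⁵ CFU/mouse for the IP study, 5×10⁵ CFU/mouse for the SC study). Vehicle or test agent given SC or IP 1 h post-infection at 3, 10 or 30 mg/kg. Mortality followed 7 days. ED50 by nonlinear regression.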

The nature of data set [13]: Clearance in mouse hepatocytes at 10 uM assessed per 10^6 cells by LC/MS/MS analysis. It is filed as ADME, cell-based, Liver, Hepatocyte. The essentials: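 Hepatocyte stability: compound at 10 µM incubated with hepatocytes. Parent loss over a time course measured by LC/MS/MS, and clearance expressed per 10⁶ cells.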
The subject of data set [14] is Plasma. Briefly: Metabolic stability in mouse plasma assessed as compound remaining at 10 uM after 24 hrs by LC/MS/MS analysis. Format: ADME, cell-free. The essentials:
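10 µM compound in mouse plasma incubated 24 h at 37 °C. Percent remaining measured by LC/MS.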

Data set [15] concerns the target Cytochrome P450 2C9 (Homo sapiens, UniProt P11712). Description: Inhibition of human recombinant CYP2C9 by fluorescence assay. It is filed as ADME. The essentials:
as §2

In data set [16] the test system is Plasma. Briefly: Fraction unbound in mouse plasma at 10 uM by equilibrium dialysis. It is filed as ADME, cell-free. The essentials: as §1
In general terms: Equilibrium dialysis compares concentrations on both sides of a semipermeable membrane.

The subject of data set [17] is Plasma. Description: Fraction unbound in human plasma at 10 uM by equilibrium dialysis. Format: ADME, cell-free. The procedure, abridged: as §1
Data set [18] has as its system Staphylococcus aureus. Description: Antimicrobial activity against Staphylococcus aureus Smith infected in ip dosed mouse administered as single dose 1 hr after bacterial inoculation. It is filed as functional. The procedure, abridged:
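Mice inoculated IP with an LD90-100 of S. aureus Smith (4×10^5 CFU/mouse) in 0.5 mL brain heart infusion broth with 5% mucin. Single IP dose of test substance or vehicle 1 h after inoculation, at 3, 10 or 30 mg/kg. Mortality monitored for 7 days. ED50 by nonlinear regression.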

In brackets after ≈: the same amount, converted by molar mass. Activity calls are given as the source filed them. The calls are words filed in the database; no cut-off is given here.

Sequence of Cytochrome P450 2D6 (P10635 whole entry, the tested form may be a part): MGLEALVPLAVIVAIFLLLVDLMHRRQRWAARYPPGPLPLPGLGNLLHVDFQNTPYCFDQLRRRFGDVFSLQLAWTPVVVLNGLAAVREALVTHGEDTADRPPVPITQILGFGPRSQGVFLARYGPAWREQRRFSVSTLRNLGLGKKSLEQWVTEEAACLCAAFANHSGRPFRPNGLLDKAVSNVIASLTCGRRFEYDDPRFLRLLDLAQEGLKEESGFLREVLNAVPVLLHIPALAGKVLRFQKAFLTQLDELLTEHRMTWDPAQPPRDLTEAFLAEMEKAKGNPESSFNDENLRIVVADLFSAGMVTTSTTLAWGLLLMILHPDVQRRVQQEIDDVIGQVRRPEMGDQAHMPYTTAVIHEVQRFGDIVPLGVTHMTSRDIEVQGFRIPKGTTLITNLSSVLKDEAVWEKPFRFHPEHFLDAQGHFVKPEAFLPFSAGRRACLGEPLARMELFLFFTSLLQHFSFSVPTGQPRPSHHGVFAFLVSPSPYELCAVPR
Sequence of Cytochrome P450 3A4 (P08684 whole entry, the tested form may be a part): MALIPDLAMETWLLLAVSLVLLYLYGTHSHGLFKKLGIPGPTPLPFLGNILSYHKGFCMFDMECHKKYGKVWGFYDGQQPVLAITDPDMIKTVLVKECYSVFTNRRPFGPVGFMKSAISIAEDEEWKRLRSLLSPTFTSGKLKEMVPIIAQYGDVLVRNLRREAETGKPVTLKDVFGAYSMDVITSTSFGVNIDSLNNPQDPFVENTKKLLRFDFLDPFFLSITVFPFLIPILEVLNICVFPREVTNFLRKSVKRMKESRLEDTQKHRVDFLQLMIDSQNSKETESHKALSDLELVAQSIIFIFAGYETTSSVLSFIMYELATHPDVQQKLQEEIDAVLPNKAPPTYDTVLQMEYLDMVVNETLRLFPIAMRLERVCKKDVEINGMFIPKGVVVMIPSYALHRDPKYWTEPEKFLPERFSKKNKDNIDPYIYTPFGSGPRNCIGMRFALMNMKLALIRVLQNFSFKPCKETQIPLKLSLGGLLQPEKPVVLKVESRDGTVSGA
Sequence of Cytochrome P450 2C19 (P33261 whole entry): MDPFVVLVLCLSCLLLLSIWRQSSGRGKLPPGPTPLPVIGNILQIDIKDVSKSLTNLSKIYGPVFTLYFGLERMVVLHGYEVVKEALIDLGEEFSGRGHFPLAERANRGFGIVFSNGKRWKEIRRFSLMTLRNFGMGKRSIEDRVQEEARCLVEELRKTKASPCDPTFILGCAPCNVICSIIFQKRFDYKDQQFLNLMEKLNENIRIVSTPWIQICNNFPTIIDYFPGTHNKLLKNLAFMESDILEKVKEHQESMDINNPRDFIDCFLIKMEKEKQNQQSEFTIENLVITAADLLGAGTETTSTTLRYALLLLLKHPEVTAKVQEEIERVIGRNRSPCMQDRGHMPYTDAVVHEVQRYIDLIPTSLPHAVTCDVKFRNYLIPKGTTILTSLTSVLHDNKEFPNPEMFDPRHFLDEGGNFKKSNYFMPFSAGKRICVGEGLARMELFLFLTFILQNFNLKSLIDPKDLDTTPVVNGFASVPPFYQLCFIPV
Sequence of Cytochrome P450 2C9 (P11712 whole entry): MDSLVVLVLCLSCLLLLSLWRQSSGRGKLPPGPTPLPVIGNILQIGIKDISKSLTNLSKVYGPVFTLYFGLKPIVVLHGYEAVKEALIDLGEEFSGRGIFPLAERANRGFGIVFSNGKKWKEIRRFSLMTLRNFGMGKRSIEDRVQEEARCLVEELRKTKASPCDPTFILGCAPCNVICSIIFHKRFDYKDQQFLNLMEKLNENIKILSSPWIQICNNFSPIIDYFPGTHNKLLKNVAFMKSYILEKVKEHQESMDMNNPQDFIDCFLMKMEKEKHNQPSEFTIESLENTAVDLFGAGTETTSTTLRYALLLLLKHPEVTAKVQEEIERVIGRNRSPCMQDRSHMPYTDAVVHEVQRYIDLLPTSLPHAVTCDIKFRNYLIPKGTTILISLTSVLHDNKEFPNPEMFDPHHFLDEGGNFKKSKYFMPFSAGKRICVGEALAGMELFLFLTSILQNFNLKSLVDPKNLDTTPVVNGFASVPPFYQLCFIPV

With `NC(=O)c1ccc2sc(COc3ccc(F)c(C(N)=O)c3F)nc2c1`, the MIC in data set [1] is > 64 µg/mL.

`COC(=O)c1ccc2sc(COc3ccc(F)c(C(N)=O)c3F)nc2c1`: the Activity in data set [2] was 2 µg/mL. In [1], this compound registered an MIC of 1 µg/mL (≈ 2.64 µM).

`COc1ccc2nc(COc3ccc(F)c(C(N)=O)c3F)sc2c1`: in data set [1], the MIC is > 256 µg/mL.

`NC(=O)c1c(F)ccc(OCc2nc3cc(Br)ccc3s2)c1F`: the Activity in [2] stood at 0.25 µg/mL. The MIC in data set [1] turned out to be 0.125 µg/mL (≈ 0.313 µM).

As for `NC(=O)c1c(F)ccc(OCc2nc3c(Cl)cccc3s2)c1F`, in data set [2], the Activity is 8 µg/mL. Besides, the MIC in data set [1] came out at 16 µg/mL (≈ 45.1 µM).

`NC(=O)c1c(F)ccc(OCc2nc3cc(-c4ccccc4)cnc3s2)c1F`: the MIC in data set [3] amounted to 4 µg/mL; in [1], 0.5 µg/mL (≈ 1.26 µM). The PPB in data set [4] worked out at 98.5%.

As to `Cc1csc(COc2ccc(F)c(C(N)=O)c2F)n1`, the MIC in data set [2] turned out to be 16 µg/mL (≈ 56.3 µM).

For the compound `CCCc1ccc2sc(COc3ccc(F)c(C(N)=O)c3F)nc2c1`, the Activity in data set [2] came to 0.125 µg/mL.

As to `NC(=O)c1c(F)ccc(OCc2nc3cc(O)ccc3s2)c1F`, the Activity in data set [2] is 64 µg/mL. Also, the MIC in data set [1] was 32 µg/mL (≈ 95.1 µM).

For `NC(=O)c1c(F)ccc(OCc2nc3ccccc3s2)c1F`, the MIC in [3] turned out to be 8 µg/mL; in data set [2] it was 4 µg/mL (≈ 12.5 µM); in data set [1], 2 µg/mL (≈ 6.24 µM).

With `CN(C)c1ccc2sc(COc3ccc(F)c(C(N)=O)c3F)nc2c1`, the MIC in data set [1] is > 64 µg/mL.

Take `NC(=O)c1c(F)ccc(OCc2nc3cc(N)ccc3s2)c1F`: the MIC in [1] was > 64 µg/mL.

`CCOc1cnc2sc(COc3ccc(F)c(C(N)=O)c3F)nc2c1`: the MIC in data set [3] was found to be 0.25 µg/mL; in data set [1], 0.125 µg/mL (≈ 0.342 µM). Further, the PPB in data set [4] came to 89.9%.

`NC(=O)c1c(F)ccc(OCc2nc3cc(-c4ccccc4)ccc3s2)c1F` gave a PPB in data set [4] of 99.2%. Besides, in data set [2], the Activity turned out to be 0.5 µg/mL. In [1], this compound displayed an MIC of 0.25 µg/mL (≈ 0.631 µM).

For the compound `NC(=O)c1c(F)ccc(OCc2nc3cc(Cl)ncc3s2)c1F`, the figures for the MIC in [3] and in data set [1] were 32 µg/mL and 8 µg/mL (≈ 22.5 µM), respectively.

In the case of `NC(=O)c1c(F)ccc(OCc2nc3cc(-c4ncc[nH]4)ccc3s2)c1F`, the MIC in data set [1] is > 64 µg/mL.

As to `CCOc1ccc2sc(COc3ccc(F)c(C(N)=O)c3F)nc2c1`, the PPB in data set [4] is 96.4%. In addition, in [2], the Activity was 0.125 µg/mL.

Usually IC50 stands for the concentration needed to halve the response being measured. The term ED50 denotes the dose at which the effect has come halfway, by size or by number of responders. A low value points to greater potency. Regarding `NC(=O)c1c(F)ccc(OCc2nc3cc(Cl)ccc3s2)c1F`, the 50% inhibitory concentration (IC50) in data set [5], in data set [7], in [8], in data set [11] and in data set [15] was > 33.8 µM in each case. The median effective dose (ED50) in data set [6] was > 30 mg/kg; in [18], 41 mg/kg. In addition, the PPB in data set [4] turned out to be 96.4%. The CL in data set [9] was found to be 14 µL/min/mg; in data set [13], 31.2 uL/min/10^6cells. The Stability in data set [10] and in data set [14] was 99% throughout. In data set [12], the result was inactive. Also, in data set [2], the Activity is 0.25 µg/mL. Besides, the Fu was 3% in data set [16] and 1% in data set [17].

With `Cc1cccc(COc2ccc(F)c(C(N)=O)c2F)n1`, the MIC is 64 µg/mL in data set [3] and 32 µg/mL (≈ 115 µM) in data set [2].

For `Cc1ccc2sc(COc3ccc(F)c(C(N)=O)c3F)nc2c1`, the Activity in [2] stood at 8 µg/mL. The compound also yielded an MIC in data set [1] of 4 µg/mL (≈ 12 µM).

On to `NC(=O)c1c(F)ccc(OCc2nc3cc(C(F)(F)F)ccc3s2)c1F`, for which the Activity in data set [2] was 0.5 µg/mL. In [1], this compound gave an MIC of 0.25 µg/mL (≈ 0.644 µM).
